Assay [1] addresses Kappa-type opioid receptor (Homo sapiens) (UniProt P41145). In words: Selectivity ratio measured as the delta IC50 to that of kappa IC50 values. The format is functional.
Assay [2] addresses Mu-type opioid receptor (Homo sapiens) (UniProt P35372). Briefly: Selectivity ratio measured as the delta IC50 to that of mu IC50 values. Format: functional.
Assay [3] has as its target Delta-type opioid receptor (Mus musculus) (UniProt P32300). In words: Agonist activity in mouse vas deferens assay relative to DADLE. The format is functional, tissue-based. Summed up: (§1)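 Agonist activity in MVD or GPI preparations; ligands that were not full agonists tested at 1 µM, activity expressed as percent of maximal response.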
Assay [4] has as its target Mu-type opioid receptor (Cavia porcellus) (UniProt P97266). In words: Agonist activity against guinea pig ileum Opioid receptor mu 1. The format is functional, tissue-based. Summed up:
as §1

Assay [5] concerns the target Kappa-type opioid receptor (Cavia porcellus) (UniProt P41144). In words: Agonist activity against guinea pig ileum kappa receptor relative to ethylketazocine. Format: functional, tissue-based. Summed up:
as §1

For assay [6], the target named is Mu-type opioid receptor (Cavia porcellus) (UniProt P97266). Briefly: Activity against mu receptor on electrically stimulated guinea pig ileum using morphine as the standard agonist (Opioid receptor mu 1). The format is functional, tissue-based. Summed up:
(§2)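 Antagonist test in electrically stimulated smooth muscle, DADLE in MVD, morphine or ethylketazocine in GPI: ligand (100 nM) preincubated with the preparation 15 min before agonist testing. IC50 ratio = agonist IC50 with test compound / control IC50 in same preparation; Ke = [antagonist]/(IC50 ratio − 1).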

Assay [7] concerns the target Kappa-type opioid receptor (Cavia porcellus) (UniProt P41144). Briefly: Activity against Opioid receptor kappa 1 on electrically stimulated guinea pig ileum using ethylketazocine as the standard agonist. The format is functional, tissue-based. Summed up:
as §2

The target of assay [8] is Delta-type opioid receptor (Mus musculus) (UniProt P32300). In words: Activity against Opioid receptor delta 1 on electrically stimulated mouse vas deferens using DADLE as agonist. Format: functional, tissue-based. Summed up:
as §2

The target in assay [9] is Kappa-type opioid receptor (Mus musculus, UniProt P33534). In words: Binding affinity against Opioid receptor kappa 1 binding in ICR mouse brain membranes using the radioligand [3H]U-69593. Format: cell membranes, Membrane. A digest of the protocol: (§3)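 Competition binding on ICR mouse brain membranes using selective radioligands: [3H]naltrindole (δ), [3H]DAMGO (μ), [3H]U69593 (κ). Ki reported as mean ± SEM of at least three determinations.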

In assay [10] the target is Delta-type opioid receptor (Mus musculus, UniProt P32300). Briefly: Binding affinity against Opioid receptor delta 1 receptor binding in ICR mouse brain membranes using the radioligand [3H]naltrindole. The format is cell membranes, Membrane. Summed up:
as §3

In another assay the target is Mu-type opioid receptor (Mus musculus, UniProt P42866). Briefly: Binding affinity against Opioid receptor mu 1 binding in ICR mouse brain membranes using the radioligand [3H][Ala2,Glyol5]enkephalin. The format is cell membranes, Membrane. A digest of the protocol:
as §3

Assay [11] deals with Mu-type opioid receptor (Cavia porcellus) (UniProt P97266). In words: Agonist guinea pig ileum. Format: functional, tissue-based. A digest of the protocol: as §1
Assay [12] shares this target. Briefly: Agonist guinea pig ileum (Opioid receptor mu 1). The format is functional, tissue-based. A digest of the protocol: as §1
The target in assay [13] is Delta-type opioid receptor (Homo sapiens) (UniProt P41143). In words: Selectivity ratio measured as the mu Ki to that of delta Ki values. Summed up: (§4)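 Ki selectivity ratio = Ki at κ or μ (ICR mouse brain membranes, [3H]U69593 or [3H]DAMGO) divided by Ki at δ ([3H]naltrindole competition).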
Assay [14] has the same target. Briefly: Selectivity ratio measured as the kappa Ki to that of delta Ki values. A digest of the protocol:
as §4

The text below walks through data of ChEMBL document CHEMBL1130071, “Pyrrolomorphinans as delta opioid receptor antagonists. The role of steric hindrance in conferring selectivity” (J Med Chem, 1997).

Chain of Delta-type opioid receptor (Homo sapiens) (P41143 whole entry): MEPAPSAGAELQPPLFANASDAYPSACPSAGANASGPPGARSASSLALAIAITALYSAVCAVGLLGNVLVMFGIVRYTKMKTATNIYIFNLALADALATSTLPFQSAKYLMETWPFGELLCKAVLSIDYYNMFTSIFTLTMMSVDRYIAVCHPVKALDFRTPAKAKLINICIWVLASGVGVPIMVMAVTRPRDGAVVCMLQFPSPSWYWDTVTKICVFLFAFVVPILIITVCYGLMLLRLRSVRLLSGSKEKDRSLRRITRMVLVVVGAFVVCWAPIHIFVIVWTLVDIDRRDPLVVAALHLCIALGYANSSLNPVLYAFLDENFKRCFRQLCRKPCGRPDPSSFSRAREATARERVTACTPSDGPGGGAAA
Chain of Delta-type opioid receptor (P32300 whole entry): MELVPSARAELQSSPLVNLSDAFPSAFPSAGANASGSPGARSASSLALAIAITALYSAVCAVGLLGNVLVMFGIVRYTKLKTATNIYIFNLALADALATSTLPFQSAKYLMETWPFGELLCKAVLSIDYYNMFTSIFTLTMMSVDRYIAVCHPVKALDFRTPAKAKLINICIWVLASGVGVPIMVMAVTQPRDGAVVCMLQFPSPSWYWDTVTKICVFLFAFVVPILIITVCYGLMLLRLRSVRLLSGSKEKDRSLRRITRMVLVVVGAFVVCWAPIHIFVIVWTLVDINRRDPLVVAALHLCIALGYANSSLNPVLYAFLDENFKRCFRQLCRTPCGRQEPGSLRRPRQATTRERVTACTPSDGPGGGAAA
Chain of Delta-type opioid receptor (Mus musculus) (P32300 whole entry): as above
Chain of Kappa-type opioid receptor (Homo sapiens) (P41145 whole entry): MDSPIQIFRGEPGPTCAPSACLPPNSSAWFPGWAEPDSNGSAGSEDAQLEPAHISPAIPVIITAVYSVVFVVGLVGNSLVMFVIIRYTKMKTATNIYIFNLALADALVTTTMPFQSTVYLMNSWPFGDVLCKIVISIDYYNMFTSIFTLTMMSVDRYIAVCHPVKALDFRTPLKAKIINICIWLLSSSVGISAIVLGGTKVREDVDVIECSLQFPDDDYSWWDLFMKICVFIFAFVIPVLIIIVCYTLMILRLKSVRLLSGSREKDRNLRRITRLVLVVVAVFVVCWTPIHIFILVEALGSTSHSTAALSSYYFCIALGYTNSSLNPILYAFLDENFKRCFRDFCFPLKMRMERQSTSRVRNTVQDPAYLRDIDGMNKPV
Chain of Kappa-type opioid receptor (P33534 whole entry): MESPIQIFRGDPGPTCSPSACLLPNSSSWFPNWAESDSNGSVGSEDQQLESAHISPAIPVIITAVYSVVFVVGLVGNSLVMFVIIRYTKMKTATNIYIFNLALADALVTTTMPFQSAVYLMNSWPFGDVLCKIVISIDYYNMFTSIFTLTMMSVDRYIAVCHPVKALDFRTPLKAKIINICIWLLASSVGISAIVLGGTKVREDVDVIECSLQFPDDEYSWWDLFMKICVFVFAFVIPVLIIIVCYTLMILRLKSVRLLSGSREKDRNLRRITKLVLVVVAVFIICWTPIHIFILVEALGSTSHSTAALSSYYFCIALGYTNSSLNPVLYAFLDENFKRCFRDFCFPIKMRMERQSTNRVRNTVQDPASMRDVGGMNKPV
Chain of Mu-type opioid receptor (Homo sapiens) (P35372 whole entry): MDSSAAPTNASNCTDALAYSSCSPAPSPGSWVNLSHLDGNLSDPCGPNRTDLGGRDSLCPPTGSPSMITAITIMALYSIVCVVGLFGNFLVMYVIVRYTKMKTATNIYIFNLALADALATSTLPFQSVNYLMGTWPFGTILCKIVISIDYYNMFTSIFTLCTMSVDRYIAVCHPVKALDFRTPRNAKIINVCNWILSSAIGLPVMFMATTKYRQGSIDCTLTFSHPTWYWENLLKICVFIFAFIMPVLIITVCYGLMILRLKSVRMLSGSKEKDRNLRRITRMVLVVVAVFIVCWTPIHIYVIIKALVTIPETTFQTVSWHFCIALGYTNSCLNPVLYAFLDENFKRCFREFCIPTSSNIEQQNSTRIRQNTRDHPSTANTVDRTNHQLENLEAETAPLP
Chain of Mu-type opioid receptor (Cavia porcellus) (P97266 whole entry): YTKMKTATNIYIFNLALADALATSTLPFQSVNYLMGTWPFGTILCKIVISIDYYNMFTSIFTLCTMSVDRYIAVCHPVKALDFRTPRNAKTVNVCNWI
Chain of Mu-type opioid receptor (P42866 whole entry): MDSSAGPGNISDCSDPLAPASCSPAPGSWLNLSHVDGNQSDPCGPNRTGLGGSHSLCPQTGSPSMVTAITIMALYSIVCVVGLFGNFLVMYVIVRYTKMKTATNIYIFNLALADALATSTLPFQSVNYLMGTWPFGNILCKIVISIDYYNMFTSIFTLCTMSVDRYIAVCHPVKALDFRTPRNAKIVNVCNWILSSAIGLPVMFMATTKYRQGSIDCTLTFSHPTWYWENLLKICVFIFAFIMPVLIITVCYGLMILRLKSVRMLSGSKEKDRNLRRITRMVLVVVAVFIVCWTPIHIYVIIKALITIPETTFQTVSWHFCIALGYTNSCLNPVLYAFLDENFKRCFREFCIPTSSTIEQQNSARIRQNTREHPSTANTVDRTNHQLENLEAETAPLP
Chain of Kappa-type opioid receptor (Cavia porcellus) (P41144 whole entry): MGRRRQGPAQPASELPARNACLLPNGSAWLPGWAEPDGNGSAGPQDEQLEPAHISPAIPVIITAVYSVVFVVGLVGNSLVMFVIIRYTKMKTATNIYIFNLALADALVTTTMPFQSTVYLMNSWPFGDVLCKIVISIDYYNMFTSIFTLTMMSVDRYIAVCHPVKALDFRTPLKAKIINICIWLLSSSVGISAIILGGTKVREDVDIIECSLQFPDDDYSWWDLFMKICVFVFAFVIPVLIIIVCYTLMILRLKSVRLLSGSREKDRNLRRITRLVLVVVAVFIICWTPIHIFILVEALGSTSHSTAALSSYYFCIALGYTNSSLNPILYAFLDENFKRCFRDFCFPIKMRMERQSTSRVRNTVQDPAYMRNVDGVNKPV

Take `O=C1/C(=C/c2ccccc2)C[C@@]2(O)[C@H]3Cc4ccc(O)c5c4[C@@]2(CCN3CC2CC2)[C@H]1O5`: the figures for the Selectivity ratio in assay [1] and in assay [2] were 18 and 2.7, respectively.

In the case of `CC(C)Cc1[nH]c2c(c1-c1ccccc1)C[C@@]1(O)C3Cc4ccc(O)c5c4C1(CCN3CC1CC1)[C@H]2O5` (stereo not given in full), the figures for the IC50 ratio in assay [3], in assay [4] and in assay [5] were 0.76, 4.1 and 1.3, respectively. In addition, the Selectivity ratio in assay [1] and in assay [2] was 0.2 in each case.

`Cc1[nH]c2c(c1-c1ccccc1)C[C@@]1(O)C3Cc4ccc(O)c5c4C1(CCN3CC1CC1)[C@H]2O5` (stereo not given in full): the IC50 ratio was found to be 1.6 in assay [3], 0.9 in assay [4] and 0.98 in assay [5]. For the same molecule, the Selectivity ratio in assay [1] and in [2] was 1.6 each time.

`Cn1c2c(c3c1[C@@H]1Oc4c(O)ccc5c4C14CCN(CC1CC1)C(C5)[C@]4(O)C3)CCCC2` (stereo not given in full): the Ke in assay [6] was determined as 158 nM; in [7], 254 nM.

As for `CCCCc1c(CC(C)C)[nH]c2c1C[C@@]1(O)C3Cc4ccc(O)c5c4C1(CCN3CC1CC1)[C@H]2O5` (stereo not given in full), the IC50 ratio amounted to 9.8 in [3], 0.76 in [4] and 0.99 in assay [5]. The Selectivity ratio in [1] and in assay [2] was 10 throughout. The same molecule yielded a Ke in assay [8] of 11.4 nM.

Regarding `Oc1ccc2c3c1O[C@H]1c4[nH]c5ccccc5c4C[C@@]4(O)[C@@H](C2)N(CC2CC2)CC[C@]314` [NALTRINDOLE], the Ki (in general, the dissociation constant of the complex between target and ligand, obtained from inhibition or displacement) in [9] worked out at 355 nM; in [10], 0.04 nM; at Mu-type opioid receptor, 6.1 nM.

With `Oc1ccc2c3c1O[C@H]1c4[nH]c(-c5ccccc5)c(-c5ccccc5)c4C[C@@]4(O)C(C2)N(CC2CC2)CCC314` (stereo not given in full), the IC50 ratio in assay [3] is 1.4; in assay [11] it was 1.1; in assay [12] it was 1.2. Besides, the Selectivity ratio in [1] and in [2] was 1 in each case.

`Cc1[nH]c2c(c1C)C[C@@]1(O)C3Cc4ccc(O)c5c4C1(CCN3CC1CC1)[C@H]2O5` (stereo not given in full): the IC50 ratio turned out to be 7.7 in assay [3], 1.5 in assay [4] and 1.4 in assay [5]. For the same molecule, the Selectivity ratio was determined as 7 in [1], 95 in [13], 53.7 in [14] and 5 in [2]. The results for the inhibition constant Ki (in assay [9]; in assay [10]; on Mu-type opioid receptor) were 22 nM, 0.41 nM and 39 nM, respectively. Moreover, in assay [8], the Ke worked out at 14.8 nM.

On to `Oc1ccc2c3c1O[C@H]1c4[nH]cc(-c5ccccc5)c4C[C@@]4(O)C(C2)N(CC2CC2)CCC314` (stereo not given in full), for which the values for the IC50 ratio in assay [3], in assay [4] and in assay [5] were 1.5, 2.3 and 2.1, respectively. Moreover, the Selectivity ratio was 0.7 in assay [1], 7.8 in [13], 16.7 in [14] and 0.7 in assay [2]. In addition, the Ki in assay [9] came out at 45 nM; in assay [10], 2.7 nM; on Mu-type opioid receptor, 21 nM.

Take `Cc1[nH]c2c(c1Cc1ccccc1)C[C@@]1(O)C3Cc4ccc(O)c5c4C1(CCN3CC1CC1)[C@H]2O5` (stereo not given in full): the IC50 ratio worked out at 50 in assay [3], 1.3 in assay [4] and 1.3 in [5]. Moreover, the Selectivity ratio in [1] stood at 50; in [13], 80; in [14], 117; in assay [2], 50. The figures for the Ki (in assay [9]; in assay [10]; at Mu-type opioid receptor) were 41 nM, 0.35 nM and 28 nM, respectively. The molecule further registered a Ke in [8] of 2.1 nM.

Turning to `Oc1ccc2c3c1O[C@H]1c4[nH]ccc4C[C@@]4(O)C(C2)N(CC2CC2)CCC314` (stereo not given in full), the Selectivity ratio in [1] amounted to 0.17; in assay [2], 0.03. The Ke in [6] turned out to be 0.65 nM; in [7], 3.2 nM; in [8], 3.2 nM.

Regarding `CCCCc1c(C)[nH]c2c1C[C@@]1(O)C3Cc4ccc(O)c5c4C1(CCN3CC1CC1)[C@H]2O5` (stereo not given in full), the IC50 ratio in assay [3] is 16.8; in assay [4], 2.1; in assay [5], 0.95. Besides, the Selectivity ratio in assay [1] was found to be 17; in assay [13], 4.8; in [14], 3.3; in [2], 8. Further, the Ki in [9] came out at 39 nM; in assay [10] it was 12 nM; on Mu-type opioid receptor, 57 nM. The molecule further returned a Ke in assay [8] of 6.7 nM.

As for `Cc1c(CC(C)C)[nH]c2c1C[C@@]1(O)C3Cc4ccc(O)c5c4C1(CCN3CC1CC1)[C@H]2O5` (stereo not given in full), the IC50 ratio amounted to 32 in assay [3], 380 in assay [4] and 380 in assay [5]. In assay [8], this molecule displayed a Ke of 3.3 nM.
